L major viab: Leishmania major promastigote growth inhibition. Leishmania major promastigotes, resazurin fluorescence viability. inhibition, % at 10 µM. hit rate 9% among 200,000. AID 1063; in the data active = inhibition above about 50%;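 also: promastigotes grown with compound for 44 hours at 28 °C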
Dynein cargo inh: blocks dynein driven cargo transport along microtubules | 3617.4 mouse cells, GR-EGFP nuclear translocation imaging; test concentration mostly 20 µM; stimulated with dexamethasone, 1 µM; active compounds read low | z-score, hits read low | hit rate 0.47% among 220,000 | AID 1381;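 active = plate z-score of nuclear minus cytoplasmic receptor signal below a set negative limit, without overly bright fluorescence or cell loss, cut at about -3.5 in these data, passing the limit was not always enough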;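 also: z-score of nuclear minus cytoplasmic ring GR-EGFP intensity difference per well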
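Buffer or medium: Induction medium lacking tetracycline, stripped serum | Also added: Dexamethasone agonist, 1.0 µM final, for 30 min | Timing: 48 h induction, 1 h compound, 30 min dex at 37 °C | Detection: Formaldehyde fixation, Hoechst nuclear stain, 10x automated fluorescence imaging | Measure: Nuclear versus cytoplasmic GR-EGFP signal, averaged per well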
UPR CHOP act: activators of apoptotic arm of unfolded protein response (CHOP) | CHO-CHOP luciferase reporter, UPR activation, luminescence; percent of tunicamycin response over DMSO baseline | activation, % at 10 µM | hit rate 0.34% among 330,000 | AID 449763;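 active = at 10 µM dose, activation of 40% or more, normalized to positive control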;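 also: 100% = tunicamycin at 10 µg/mL and 0% = DMSO alone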
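Assay system: CHO-CHOP cells, stable luciferase reporter of PERK-eIF2a-CHOP signalling / Buffer or medium: F12 plus 10% serum / Compound dosing: one dose, 10 µM in 0.5% DMSO / Times: 6 h compound treatment, 37 °C / Technique: luciferase luminescence / Read-out: % reporter activation, DMSO baseline versus tunicamycin full activation / Benchmarks: tunicamycin and DMSO controls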
T cruzi inh: blocks replication of Trypanosoma cruzi | inhibition, % (no concentration beside the values) | AID 1885 | hit rate 1.4% among 300,000 | T. cruzi beta-gal in NIH3T3, luminescence, 90 h;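 active = mean inhibition across valid replicates above about 55%, limit read from the data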;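 also: signal also drops with host cell toxicity which is not excluded here; 0% = plate median of DMSO wells and 100% = zero luminescence signal; higher percent means less beta-gal luminescence so fewer parasites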
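System: mouse NIH/3T3 fibroblasts infected with β-gal-expressing T. cruzi Tulahuen C4 / Input: NIH/3T3 cells, 5,000 per well / Buffer or medium: Low-serum DMEM with 2% FBS / Probe or stimulus: 5000 reporter trypomastigotes per well / Schedule: ≥90 h infection period, 3 h prior cell attachment / Measured by: GalScreen luminescence, 60 min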
CHOP inhibitor: inhibitors of CHOP induction in ER stress response; CHO-K1 CHOP-promoter luciferase, tunicamycin-induced, 15-18 h; inhibition, % at 10 µM; hit rate 3.8% among 220,000; AID 2732;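 active = compounds that reduced the stress-induced luciferase reporter signal by more than about 70% of percent inhibition, limit read from the data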;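 also: 0% = tunicamycin plus vehicle and 100% = wells without tunicamycin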
XBP1 UPR activ: adaptive UPR (XBP1) activation | CHO-XBP1 luciferase reporter, IRE1-XBP1 UPR activation, luminescence; percent of tunicamycin response, DMSO as zero | activation, % at 20 µM | hit rate 0.33% among 330,000 | AID 463104;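 active = versus positive control, 20 µM dose yields 30% or more activation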;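 also: 100% = tunicamycin at 10 µg/mL and 0% = DMSO only wells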
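Material: IRE1-XBP1 luciferase reporter CHO line / Quantity: one thousand reporter cells per well / Buffer or medium: F12 with 10% serum / Compound: 20 µM single concentration, DMSO 1% / Times: 6 h treatment, 37 °C / Detection: Steady-Glo luciferase glow luminescence, 10 min after reagent addition / Benchmarks: tunicamycin high, DMSO low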
* = called active by the depositor; . = no result given. The full list was thinned out, with hits kept by preference.

SMILES	L major viab	Dynein cargo inh	UPR CHOP act	T cruzi inh	CHOP inhibitor	XBP1 UPR activ
O=S(=O)(Nc1ccc(-n2cnnn2)cc1)c1ccc(Cl)s1	.	.	-1	.	.	1
CC(C)NS(=O)(=O)c1ccc(CCC(=O)N2CCc3ccccc3C2)cc1	-4	-1	0	6	16	-1
CCN(CC)S(=O)(=O)c1cc(NC(=O)C(C)OC(=O)c2[nH]c(C)c(C(C)=O)c2C)ccc1C (configuration not stated)	95*	0.82	0	22	35	-1
CC(C)(C)c1ccc(OCC(=O)NCc2ccco2)cc1	71*	0.15	7	-14	14	-2
COc1cccc(/C=N/NC(=O)c2cc(-c3cccn3C)n[nH]2)c1O	98*	-0.25	2	3	58	-3
O=C(CCCC(=O)N(c1ccc2c(c1)OCCO2)C(C(=O)NC1CCCCC1)c1ccc(F)cc1)Nc1ccccn1 (configuration not stated)	-1	-0.13	0	-12	18	-4
Clc1ccc(C2CC(c3ccco3)n3ncnc3N2)cc1Cl (configuration not stated)	51*	-0.83	0	12	18	0
COc1cc(NC(=O)c2ccc(Cl)cc2Cl)ccc1-c1cc2ccccc2oc1=O	-6	-0.67	11	-9	26	40*
CCc1ccc(CN2CCCC(CCC(=O)N3CCN(c4ccccn4)CC3)C2)o1 (configuration not stated)	.	-1	-2	59*	27	-1
c1ccc2c(-c3[nH]ncc3CNCCCn3ncc4ccccc43)cccc2c1	77*	1.7	-1	-11	37	-2
Cc1cc(C)c(C)c(S(=O)(=O)N2CCN(CC(=O)Nc3sccc3C#N)CC2)c1C	57*	0.75	-1	26	27	-2
CN(C)CCCNC(=S)N1CCn2c(nc3ccccc32)C1	51*	0.59	-1	-9	30	-1
CC(C1CC1)N(Cc1ccccc1)C(=S)Nc1ccccc1 (configuration not stated)	4	-1.2	2	-42	5	-1
Cc1ccc(C(=O)CCC(=O)OCC(=O)NNC(=O)c2ccccc2Cl)cc1	.	.	0	.	.	-1
CSc1ccc(S(=O)(=O)N2CCC(C(=O)NC3CC3)CC2)cc1	.	.	2	7	.	2
Cc1ccc(S(=O)(=O)c2c(COC(=O)c3ccccc3Cl)c(-c3ccccc3)nn2C)cc1	61*	-0.91	-1	26	19	-3
O=C(N/N=C/c1ccc([N+](=O)[O-])o1)c1ccc2c(c1)OCO2	.	.	-1	69*	.	-3
C=CCOc1ccc(Br)cc1CNCCO	9	2.2	-1	3	13	-1
Cc1cc(C(=O)NCC(c2ccco2)N(C)C)ccc1[N+](=O)[O-] (configuration not stated)	.	.	0	-4	.	-2
CCN1C(=O)[C@H]2[C@H]3CN=C(SCc4ccc(C)cc4)N3[C@@](C)(C(=O)OC)[C@H]2C1=O	.	.	2	.	.	1
COc1ccc(NC2CCCN(C(=O)C3(C)CCCCC3)C2)cc1OC (configuration not stated)	.	.	2	19	.	-4
O=C(N/N=C/c1ccc([N+](=O)[O-])o1)c1cn(-c2ccccc2)nc1-c1ccc(Cl)cc1	76*	-0.85	13	64*	-61	7
CCCCn1c(CNC(=O)CCC)nc2ccccc21	-3	-0.72	1	-6	57	0
Cc1nc2ccc(NC(=O)c3ccc(Cl)c(S(=O)(=O)N(C)c4ccccc4)c3)cc2s1	100*	0.7	-1	16	55	6
COc1ccc(CCCc2nnc(SCC(=O)NN)o2)c(C)c1	.	.	-2	-2	.	-5
SMILES	L major viab	Dynein cargo inh	UPR CHOP act	T cruzi inh	CHOP inhibitor	XBP1 UPR activ
CC(C)CCNC(=O)C(=O)NCCC1=CCCCC1	34	-0.36	3	-6	29	5
CC(Sc1nc2ccccc2c(=O)n1C)C(=O)N(C)C1CCCCC1 (configuration not stated)	.	.	3	11	.	-4
C[C@H](CO)N1C[C@H](C)[C@@H](CN(C)S(=O)(=O)c2ccccc2)Oc2c(NC(=O)NC3CCCCC3)cccc2C1=O	.	.	3	.	.	3
COc1ccc(C2=CC(=O)CC(c3ccccc3)C2)cc1 (configuration not stated)	59*	1.2	2	8	39	-1
NCC1OC(O[C@@H]2[C@H](O)C(OC3C(O)C(N)CC(N)C3OC3OC(CO)C(O)C(O)C3N)O[C@@H]2CO)C(N)C(O)C1O (some centres not stated)	.	.	.	.	-3	.
CCC1(C)OC(=O)NN(c2ccc(C)cc2)C1(C)O (configuration not stated)	-2	0.79	0	-12	0	2

Source: PubChem (several laboratories)
